# Screening data (PubChem BioAssay)
# Beta2AR agonist – agonists of human beta-2 adrenergic receptor inducing internalization; response, % (concentration not given with the values); Am2.2-beta2AR cells, FAP receptor internalization, flow cytometry; actives 0.43% (n = 340,000); P07550;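 active = response above a set limit, near 3 SD of response in nonfluorescent compounds, cut at about 42% in these data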
# Dynein transport – dynein cargo transport inhibition | AID 1381 | z-score, hits read low | actives 0.47% (n = 220,000) | 3617.4 mouse cells, GR-EGFP nuclear translocation imaging; test concentration mostly 20 µM; stimulated with dexamethasone, 1 µM; hits give low values;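 active = plate z-score of nuclear minus cytoplasmic receptor signal below a set negative limit, without overly bright fluorescence or cell loss, cut at about -3.5 in these data, passing the limit was not always enough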;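 note: z-score of nuclear minus cytoplasmic ring GR-EGFP intensity difference per well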
#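 medium = tetracycline-free induction medium containing charcoal-stripped FBS | probe or stimulus = dexamethasone, 1.0 µM final | timing = 48 h induction, then 1 h compound, then 30 min agonist, 37 °C | detection = automated 10x imaging of fixed Hoechst-stained cells | read-out basis = nuclear versus cytoplasmic GR-EGFP signal, averaged per well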
# ATG4B inh – blocks human ATG4B protease cleavage of LC3 substrate; actives 0.51% (n = 340,000); AID 504462; ATG4B cleavage of LC3-PLA2, NBD-HPC fluorescence, 1 h; Q9Y4P1; inhibition, % at 8.33 µM; in the data active = inhibition above about 40%
# Target sequence (Q9Y4P1 whole entry, looked up): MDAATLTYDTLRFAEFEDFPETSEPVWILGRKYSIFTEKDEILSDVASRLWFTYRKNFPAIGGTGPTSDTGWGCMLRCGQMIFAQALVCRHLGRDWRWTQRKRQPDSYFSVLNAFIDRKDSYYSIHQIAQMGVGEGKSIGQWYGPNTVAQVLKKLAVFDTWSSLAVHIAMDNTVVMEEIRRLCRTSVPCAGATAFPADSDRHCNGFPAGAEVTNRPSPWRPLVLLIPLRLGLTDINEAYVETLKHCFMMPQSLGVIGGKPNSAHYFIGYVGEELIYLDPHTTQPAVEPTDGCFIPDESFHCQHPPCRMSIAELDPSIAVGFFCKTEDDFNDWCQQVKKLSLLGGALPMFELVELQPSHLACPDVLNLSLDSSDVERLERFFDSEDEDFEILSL
# MEKK2mut PB1 HTS – signal of MEK5 binding to mutant human MEKK2 PB1 domain. bead flow cytometry, Alexa488-MEK5 binding to MEKK2 mutant. percent response, % at 10 µM. actives 0.35% (n = 290,000); in the data active = percent response above about 24%, passing the limit was not always enough
# MEKK2wt PB1 HTS – raises or lowers MEK5 binding to wildtype human MEKK2 PB1 domain; Q9Y2U5; bead flow cytometry, Alexa488-MEK5 binding to MEKK2 WT; actives lie on both sides; binding response (% of control), % at 10 µM; actives 1.1% (n = 290,000); AID 1531; in the data active = binding response below about 67% or above about 130%
# MEKK3 PB1 HTS – modulators (inhibitors or enhancers) of MEK5 binding to human MEKK3 PB1 domain; Q99759; bead-based flow cytometry, Alexa488-MEK5 binding to MEKK3; actives lie on both sides; 0 = blocked by unlabeled MEK5, 100 = vehicle; binding response (% of control), % at 10 µM; actives 1.4% (n = 290,000); AID 1529;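 active = binding response more than 3 SD above or below the average of its plate-row segment, actives on both sides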;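 note: Alexa488 bead fluorescence after subtracting the streptavidin-only scavenger bead signal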
# MEKK2wt confirm – raises or lowers MEK5 binding to wildtype human MEKK2, retest; AID 1892; actives 2.4% (n = 5,900); bead flow cytometry, Alexa488-MEK5 binding to MEKK2 WT; actives lie on both sides; shares compounds with MEKK3 PB1 HTS; binding response (% of control), % at 10 µM; in the data active = binding response below about 16% or above about 210%; inactive = in between
# MEKK2mut confirm – signal of MEK5 binding to mutant human MEKK2, retest; shares compounds with MEKK3 PB1 HTS; bead flow cytometry, Alexa488-MEK5 binding to MEKK2 mutant; percent response, % at 10 µM; actives 2% (n = 5,900); in the data active = percent response mostly above about 71%, no sharp cut-off; inactive = mostly below about 38%;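 note: higher means compound restores mutant binding toward wildtype level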
# MEKK3-MEK5 inh – confirmation of inhibitors of MEK5 binding to human MEKK3. shares compounds with MEKK3 PB1 HTS. bead flow cytometry, Alexa488-MEK5 binding to MEKK3; hits give low values. binding response (% of control), % at 10 µM. actives 1.8% (n = 5,900);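 active = binding response below 72% of control, or above a set upper limit, though filed actives all read lower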;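 note: 100% = DMSO only wells and 0% = binding blocked by excess unlabeled MEK5; lower values mean stronger disruption of MEK5 binding to MEKK3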
# Active calls of the source: *; / = no result given; [ ] = another dose, or the depositor's remark. A selection: hits, their analogues and other compounds. The true share with any hit is near 2.9%.
SMILES,Beta2AR agonist,Dynein transport,ATG4B inh,MEKK2mut PB1 HTS,MEKK2wt PB1 HTS,MEKK3 PB1 HTS,MEKK2wt confirm,MEKK2mut confirm,MEKK3-MEK5 inh
CCOCCCNC(=O)CN1C(=O)COc2ccc(S(=O)(=O)N3CCOCC3)cc21,-2.6,/,4.2,1.0,97.0,98.0,/,/,/
O=C(Nc1ccc(Cl)c(Cl)c1)N1N=CCC1c1ccccc1 (stereo not drawn),-7.0,0.636,-4.5,0.0,116.0,133.0*,100.0,0.0,101.0
CCCCC(=O)NCc1ccc2c(c1)cc(C)n2C,2.7,-0.0068,-3.9,-3.0,86.0,93.0,/,/,/
CN(c1ccccc1)S(=O)(=O)c1cccc(NC(=O)CN2CCCc3ccccc32)c1,-0.8,-0.697,8.7,-1.0,98.0,99.0,/,/,/
O=C(NCc1ccco1)c1ccc(S(=O)(=O)N2CCCCCC2)cc1,-5.9,/,-4.5,/,/,/,/,/,/
O=C(N/N=C\C=C\c1ccc2c(c1)OCO2)c1cccnc1,1.4,0.0135,1.4,1.0,109.0,135.0*,103.0,0.0,101.0
C=CCn1c(-c2ccccc2)c[nH]c1=S,-0.2,-0.157,-14.0,5.0,124.0,124.0*,104.0,8.0,104.0
CC1(C)CC(=O)c2cnc(NC3CC3)nc2C1,1.2,-0.965,0.8,1.0,113.0,129.0*,94.0,-6.0,100.0
CN1CCN(C2=Cc3ccccc3Sc3cc(F)c(Cl)cc32)CC1,24.9,0.279,-0.4,10.0,134.0*,99.0,163.0,30.0,103.0
Cc1cc(C)c(C(N)=O)c(NC(=O)Nc2ccccc2Cl)n1,-8.7,0.988,-1.5,-3.0,98.0,102.0,/,/,/
CCC(C)(C)c1ccc(OCCCC[n+]2ccc(C)cc2)c(C(C)(C)CC)c1,/,-3.63*,11.3,56.0*,189.0*,103.0,181.0,37.0,107.0
O=C(Nc1ccc(SC(F)F)cc1)C12CCC(CC1)C2,2.9,0.224,2.0,0.0,104.0,134.0*,78.0,-13.0,87.0
CCCCc1ccc(NC(=O)N[C@@H](CC(C)C)C(=O)O)cc1,-3.0,2.65,-1.1,7.0,112.0,2.0*[inhibitor],98.0,-8.0,97.0
CCn1c(COc2ccccc2C)nnc1SCC(=O)CC(=O)Nc1ccccc1,0.0,0.891,3.5,0.0,94.0,99.0,/,/,/
Cn1c(NC(=O)c2ccc(Cl)cc2)cc(=O)n(C)c1=O,2.9,0.0248,-3.2,0.0,107.0,136.0*,104.0,-5.0,104.0
CSc1ccccc1NC(=O)CN(C)Cc1ccc(Br)cc1,-2.1,-1,26.4,22.0,106.0,106.0,/,/,/
CN(C)CCCN(C(=O)COc1ccccc1)c1nc2cc3c(cc2s1)OCO3,7.2,/,-2.4,13.0,118.0,101.0,/,/,/
CN(C)S(=O)(=O)n1cc(/C=C(\NC(=O)c2ccccc2F)C(=O)N2CCCC2)c2ccccc21,-4.0,/,-11.2,5.0,97.0,98.0,/,/,/
Cc1ccsc1/C=N/NC(=O)C1CC(=O)N(c2ccc(F)cc2)C1 (stereo not drawn),2.3,0.217,-8.7,-3.0,94.0,94.0,/,/,/
COc1ccc(-n2nc3c(N)n[nH]c3cc2=O)cc1,1.3,-0.766,-1.7,-15.0,71.0,67.0*[inhibitor],70.0,-6.0,68.0*
CCc1c(C)nc2ncnn2c1N1CCC(C(=O)NCc2cccs2)CC1,3.5,-0.462,-2.5,-46.0,6.0*[inhibitor],3.0*[inhibitor],93.0,-8.0,93.0
Cc1ccc(S(=O)(=O)Nc2c(C)nn(C)c2C)cc1,6.1,1,-0.8,-3.0,98.0,97.0,/,/,/
Cc1ccc(SCc2ccc(C(=O)NCc3ccncc3)cc2)cc1,12.9,0.335,19.4,-6.0,85.0,82.0*[inhibitor],101.0,-2.0,100.0
CCCCCCn1c(N2CCC(C(N)=O)CC2)nc2c1c(=O)n(C)c(=O)n2C,-3.2,-0.398,-6.0,-21.0,2.0*[inhibitor],2.0*[inhibitor],102.0,4.0,101.0
CN(CCS(=O)(=O)c1ccc(Cl)cc1)Cc1cccnc1,-4.2,-1.29,-5.7,29.0,119.0,138.0*,100.0,-1.0,101.0
SMILES,Beta2AR agonist,Dynein transport,ATG4B inh,MEKK2mut PB1 HTS,MEKK2wt PB1 HTS,MEKK3 PB1 HTS,MEKK2wt confirm,MEKK2mut confirm,MEKK3-MEK5 inh
Cc1ccc(-c2cc(C(=O)Nc3nccs3)c3ccccc3n2)c(C)c1,16.2,-0.936,2.9,0.0,106.0,152.0*,105.0,-6.0,101.0
CCS(=O)(=O)c1ccc(O)c(NC(=O)COc2ccc(C)cc2)c1,-2.9,-0.117,-16.3,0.0,106.0,154.0*,109.0,7.0,101.0
CCN(CC)c1ccc(C=N/C(C#N)=C(\N)C#N)cc1,5.4,-1.26,-5.2,-10.0,/,1.0*[inhibitor],83.0,-9.0,85.0
CCc1nnc(NC(=O)C2CC(=O)N(Cc3ccco3)C2)s1 (stereo not drawn),5.9,-0.454,-18.2,6.0,116.0,122.0*,101.0,-3.0,100.0
Cc1c(C(=O)NNS(=O)(=O)c2ccccc2)sc(=S)n1C,-11.8,-0.208,6.8,0.0,113.0,139.0*,97.0,-5.0,102.0
Cc1nc2ccc(C(=O)N3CCN(Cc4ccccc4)CC3)cc2[nH]1,-5.5,/,-0.2,-2.0,96.0,98.0,/,/,/
COc1cccc(C2=NOC(C(=O)NCc3ccc(F)cc3)C2)c1 (stereo not drawn),17.9,-0.327,8.4,/,/,/,/,/,/
CSCCC(NC(=O)c1ccccc1Cl)C(=O)N1CCN(C(c2ccccc2)c2ccccc2)CC1 (stereo not drawn),2.8,/,8.3,-12.0,82.0,95.0,/,/,/
CN(CC(=O)Nc1ccc(F)cc1)C(=O)CNC(=O)C1CCCCC1,-4.5,/,-4.5,/,/,/,/,/,/
CC(=O)c1c(N2CCN(c3ccccc3)CC2)nc(=S)n(-c2ccccc2)c1C,13.8,-0.636,0.6,11.0,23.0*[inhibitor],82.0,93.0,-7.0,94.0
Cc1cc2ccccc2n1CCNC(=O)c1ccc(S(=O)(=O)N2CCOCC2)cc1,-6.4,-0.531,-22.4,-5.0,/,57.0*[inhibitor],77.0,-12.0,89.0
Cc1cc(N/N=C/c2ccc(O)cc2)c2cccc(C)c2n1,19.6,/,-9.2,29.0*,209.0*,110.0,134.0,21.0,107.0
